Assay results reported in PubChem BioAssay AID617 (SRMLSC, 2007).

tested on: E. coli BW25113 ΔtolC growth inhibition, OD615; experiment: E. coli ΔtolC antibacterial growth inhibition – strain BW25113 ΔtolC::kan, dose response (AID 617)
Procedure, shortened: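 System: E. coli BW25113 ΔtolC::kan bacteria. Amount: 1:1000 diluted subculture inoculum. Medium: LB broth supplemented with kanamycin at 50 µg/mL. Compound dosing: serial dilution series of compound. Schedule: 20 h exposure at 37 °C. Detection: OD615. Measure: IC50 of bacterial growth inhibition. Benchmarks: chloramphenicol control, 30 µM final.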

Compound	IC50 [µM]
c1ccc(-c2nc(N3CCCCCC3)nc(-n3ccnc3)n2)cc1	7.72
Cc1ccc(Cl)cc1NC(=O)CC(O)(C(F)(F)F)C(F)(F)F	3.77
O=c1c2ccccc2nc(SCc2cn3ccsc3n2)n1-c1ccccc1F	23.3
O=C(Nc1ccc2c(c1)OCO2)c1ccc(COc2ccc3c(c2)CCC3)o1	7.79
Cc1sc(NC(=O)c2ccco2)c(CN2CCN(c3ccccn3)CC2)c1C	9.55
CCC(=O)N1CCN(c2cc3c(cc2F)c(=O)c(C(=O)O)cn3CC)CC1	< 0.2
COc1ccccc1-n1c(=O)oc2ccc(Cl)cc2c1=O	1.49
COc1cc(-c2nc(Cc3ccccc3Cl)no2)cc(OC)c1OC	11.5
COc1ccc(S(=O)(=O)Nc2ccc(S(=O)(=O)N3CCCCC3)cc2)cc1	15
CCOc1cc(-c2c(C#N)c(=O)[nH]c3c2c(C)nn3-c2ccc(F)cc2)ccc1O	2.48
Fc1ccc(-n2c(Cc3ccccc3)nnc2SCc2nc(-c3cccs3)no2)cc1	19.1
Cc1ccc2[nH]c(=O)c(CN(Cc3nnnn3Cc3ccccc3)C3CCCC3)cc2c1	53.3
Cc1ccc2c(c1)[nH]c1c(N3CCN(Cc4ccccc4)CC3)ncnc12	39.1
COc1cccc(-c2cc(C(=O)N3C(C)CCCC3C)no2)c1 (centres undefined)	32.8
CCn1c(CNc2cccc(Cl)c2)nnc1SCC(=O)OC1CCCCC1	17.8
Cc1cc(C)c(C#N)c(SCC(=O)OC2CCCCC2)n1	19.1
CCOC(=O)C1=C(N)OC2=C(C(=O)CCC2)C12C(=O)N1c3c(ccc(C)c32)C(C)=CC1(C)C (centres undefined)	13.8
COc1ccc(-n2c(C)cc(C(=O)COC(=O)Cn3cnc4ccccc43)c2C)cc1	3.33
CCOC(=O)N1CCN(c2nc(N(c3ccccc3)c3ccccc3)nc(-n3ccnc3)n2)CC1	20.3
Cc1nn(Cc2ccc(Cl)cc2)c(C)c1NC(=O)c1noc2c1CCCCC2	13.4
CC1=C(C#N)c2nc(N)c(C#N)c(C)c2/C1=C\c1ccccc1	3.05
O=C(Nc1ccc(Cl)cc1)N1CCC(c2nc(-c3cccs3)no2)CC1	6.4

Compound	IC50 [µM]
CN(C)C1(c2nnnn2CCOC(=O)Nc2ccc(Cl)cc2)CCCCC1	8.24
COc1ccc(C)cc1NC(=O)CSc1nnc(COc2ccccc2)n1Cc1ccco1	22
CCCCCC/C(=N/O)c1ccccn1	3.15
O=C(CSc1n[nH]c(-c2ccco2)n1)N1c2ccccc2Sc2ccccc21	9.51
c1ccc(-c2nc(N3CCCCCC3)c3ccccc3n2)nc1	1.68
Cc1ccc2cc(CN(Cc3ccccc3)Cc3nnnn3C3CCCC3)c(=O)[nH]c2c1	11.6
O=C1c2ccccc2C(O)(Cc2ccccc2)N1C1CCCCC1 (centres undefined)	11.5
CC(=O)c1ccccc1OCC(O)CN1CCN(C(c2ccccc2)c2ccccc2)CC1 (centres undefined)	14.1
N#Cc1c(NC(=O)CSc2n[nH]c(Cc3ccccc3)n2)oc(-c2ccccc2)c1-c1ccccc1	7.4
Cc1ccc(Nc2cc(C)nn2-c2nc(C)cc(=O)[nH]2)cc1	0.18
Cc1cccc(NC(=O)c2cc3n(n2)C(C(F)(F)F)CC(c2ccc4c(c2)OCO4)N3)c1 (centres undefined)	6.87
CC(C)(C)NC(=O)C(c1ccco1)N(C(=O)Cn1nnc(-c2ccc(F)cc2)n1)c1cccc(F)c1 (centres undefined)	20.9
O=C(Nc1ccc(N2CCN(C(=O)c3ccco3)CC2)c(Cl)c1)c1cccs1	12.3
Cc1cc(-c2ccco2)c(C#N)c2nc3ccccc3n12	9.09
COC(=O)c1ccc(Oc2nc(N3CCCCC3)nc(N3CCOCC3)n2)cc1	20.3
O=C(Nc1nnc(C2CC2)s1)c1cc(-c2ccccc2)nn1-c1ccccc1	6.41
CCc1nc2sc3ccccc3c(=O)c2c(=O)n1Cc1ccco1	17.1
CCOc1ccc2[nH]c3c(N4CCN(c5ccccn5)CC4)ncnc3c2c1	12.2
O=C(Nc1ccn(Cc2ccc(Cl)cc2)n1)c1ccc2c(c1)OCO2	7.31
CCCOc1ccc2oc(=O)c3c(c2c1)CCCN3C(=O)CN1CCc2ccccc2C1	14.1
O=C(CCCSc1nc(-c2ccco2)cc(C(F)(F)F)n1)Nc1ccc2c(c1)OCO2	4.61
Cc1cc(Nc2ccccc2)n(-c2nc3ccccc3[nH]2)n1	4.9
